The source of these data is ChEMBL document CHEMBL1158347, “Substituted quinazolines, part 3. Synthesis, in vitro antitumor activity and molecular modeling study of certain 2-thieno-4(3H)-quinazolinone analogs” (2009).

Holding throughout (assay type): functional
Experiment [1] can be described thus: Growth inhibition of human leukemia cells after 48 hrs. Conditions: Leukemia cell. In short, it runs like this:
(§1)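 NCI in vitro disease-oriented human tumor cell line screen. Compounds passing a one-dose primary assay (MCF-7, NCI-H460, SF-268; pass = growth of any line reduced to 32% or less) were tested on the 60-line panel over a 5-log dose range. Compounds were dissolved in DMSO, with under 1% DMSO in final dilutions, and tested in duplicate at 6×10^4 cells/ml. Cells were incubated at 37 °C in 5% CO2 for 48 h, then diluted 10-fold in saline and counted with a Coulter counter, with counts corrected for dilution. Controls held PBS/DMSO at identical dilutions. GI50 was reported per line and as subpanel/full-panel mean-graph midpoint.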

Experiment [2] concerns NSCLC. Put plainly: Growth inhibition of human NSCLC cells after 48 hrs. In short, it runs like this: as §1
The nature of experiment [3]: Growth inhibition of human Colon cancer cells after 48 hrs. To be noted: Cancer cell lines. In short, it runs like this:
as §1

Experiment [4] is described as follows: Growth inhibition of human CNS cancer cells after 48 hrs. To be noted: Cancer cell lines. In short, it runs like this: as §1
Experiment [5] is described as follows: Growth inhibition of human melanoma cells after 48 hrs. Conditions: Melanoma cell. In outline: as §1
Experiment [6] in a line: Growth inhibition of human ovarian cancer cells after 48 hrs. Conditions: Cancer cell lines. In short, it runs like this:
as §1

A short description of experiment [7]: Growth inhibition of human renal cancer cells after 48 hrs. To be noted: Cancer cell lines. In outline:
as §1

A short description of experiment [8]: Growth inhibition of human prostate cancer cells after 48 hrs. To be noted: Cancer cell lines. In outline:
as §1

A short description of experiment [9]: Growth inhibition of human breast cancer cells after 48 hrs. To be noted: Cancer cell lines. In short, it runs like this:
as §1

For experiment [10], the system named is CCRF-CEM. Put plainly: Growth inhibition of human CCRF-CEM cells after 48 hrs. To be noted: for CC50: read-out: LC50 (the source's name). In short, it runs like this: as §1
For experiment [11], the system named is HL-60(TB). Put plainly: Growth inhibition of human HL-60(TB) cells after 48 hrs. To be noted: HL-60, 48 h; for CC50: read-out: LC50 (the source's name). In short, it runs like this: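 NCI 60-cell-line screen over a 5-log dose range. Compounds were dissolved in DMSO, final DMSO under 1%. Duplicate wells were seeded at 6×10^4 cells/ml, with PBS/DMSO vehicle controls at identical dilutions. Cells were incubated 48 h at 37 °C in humidified 5% CO2, diluted 10-fold in saline, and counted by Coulter counter with dilution correction. GI50 read-out.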

Experiment [12] has as its system K562. Put plainly: Growth inhibition of human K562 cells after 48 hrs. Conditions: K562, 48 h. In outline: as §1
The subject of experiment [13] is RPMI-8226. Put plainly: Growth inhibition of human RPMI8226 cells after 48 hrs. Conditions: RPMI-8226, 48 h; for CC50: read-out: LC50 (the source's name). In short, it runs like this: as §1
The subject of experiment [14] is SK-MEL-2. Kind of experiment: Growth inhibition of human SK-MEL-2 cells after 48 hrs. Conditions: SK-MEL-2, 48 h. In short, it runs like this:
as §1

Experiment [15] deals with UACC-257. Put plainly: Growth inhibition of human UACC257 cells after 48 hrs. To be noted: UACC-257, 48 h. In outline: as §1
In experiment [16] the test system is MCF7. Kind of experiment: Growth inhibition of human MCF7 cells after 48 hrs. To be noted: MCF7, 48 h; for CC50: read-out: LC50 (the source's name). In outline:
as §1

Experiment [17] has as its system T47D. Kind of experiment: Growth inhibition of human T47D cells after 48 hrs. In outline: as §1

`O=c1c2cc(I)ccc2nc(-c2cccs2)n1O`: the GI50 in experiment [1] stood at 34.3 µM; in experiment [2], 33.2 µM; in [3], 45.8 µM; in [4], 33.2 µM; in experiment [5], 57.3 µM; in experiment [6], 32.1 µM. The concentration for 50% growth inhibition (GI50) was 49.8 µM in experiment [7], 39.9 µM in experiment [8] and 39.4 µM in experiment [9]. Besides, the TGI is > 100 µM in experiment [1]; 91.2 µM in experiment [2]; > 100 µM in [3]; 94.4 µM in [4]; 97.1 µM in experiment [5]; 87.9 µM in [6]. The total growth inhibition concentration (TGI) in [7] is > 100 µM; in experiment [8], 98.4 µM; in [9] it was > 100 µM.
For the compound `O=c1c2cc(I)ccc2nc(-c2cccs2)n1/N=C/c1ccccc1`, the concentration for 50% growth inhibition (GI50) in experiment [1] is 63.4 µM; in [2], > 100 µM; in [3] it was > 100 µM; in experiment [4] it was > 100 µM; in experiment [5], 90.3 µM; in experiment [6] it was > 100 µM. Moreover, the GI50 in experiment [7], in experiment [8] and in experiment [9] was > 100 µM in each case. In addition, the TGI in experiment [1], in experiment [2], in experiment [3], in experiment [4], in [5] and in [6] was > 100 µM throughout. Moreover, the TGI in experiment [7], in experiment [8] and in experiment [9] was > 100 µM in each case.
In the case of `CC(=O)CC(=O)Nn1c(-c2cccs2)nc2ccc(I)cc2c1=O`, the concentration for 50% growth inhibition (GI50) in experiment [1] stood at 38.5 µM; in experiment [2], 27.5 µM; in experiment [3] it was 28.1 µM; in experiment [4] it was 27.9 µM; in experiment [5], 37.7 µM; in experiment [6], 40.9 µM. Further, the GI50 in [7] is 28.9 µM; in experiment [8] it was 20.6 µM; in [9], 24.9 µM. Also, the TGI in [1] was > 100 µM; in experiment [2], 86.4 µM; in experiment [3] it was 90.9 µM; in [4], 89.1 µM; in experiment [5] it was 85.3 µM; in experiment [6], 93.6 µM. For the same compound, the results for the TGI in experiment [7], in experiment [8] and in [9] were 85.1 µM, > 100 µM and 82.1 µM, respectively.
Consider `O=c1c2cc(I)ccc2nc(-c2cccs2)n1-c1ccc(S(=O)(=O)Nc2nccs2)cc1`, for which the GI50 came out at 54 µM in experiment [1]; 38.7 µM in experiment [2]; 44.7 µM in [3]; 41.4 µM in experiment [4]; 45.2 µM in [5]; 46.5 µM in [6]. For the same compound, the GI50 worked out at 34.2 µM in experiment [7], 32.9 µM in experiment [8] and 34.8 µM in experiment [9]. Besides, the TGI in experiment [1] is > 100 µM; in [2], 89.5 µM; in experiment [3], 94.6 µM; in experiment [4], 87.7 µM; in [5] it was 84.8 µM; in [6], > 100 µM. Besides, the TGI in [7] was 84.3 µM; in experiment [8], > 100 µM; in [9], 88.3 µM.
Regarding `CCCCNC(=O)c1cc(I)ccc1NC(=O)c1cccs1`, the GI50 is 83.8 µM in [1]; 96 µM in experiment [2]; > 100 µM in experiment [3]; > 100 µM in experiment [4]; > 100 µM in experiment [5]; > 100 µM in experiment [6]. For the same compound, the 50% growth inhibitory concentration (GI50) in experiment [7], in [8] and in experiment [9] was > 100 µM each time. Moreover, the TGI in experiment [1], in experiment [2], in [3], in [4], in experiment [5] and in experiment [6] was > 100 µM throughout. The TGI in experiment [7], in experiment [8] and in experiment [9] was > 100 µM in each case.
Turning to `CCSc1nc(-c2cccs2)nc2ccc(I)cc12`, the concentration for total growth inhibition (TGI) in [1], in [2], in experiment [3], in experiment [4], in [5] and in experiment [6] was > 100 µM each time. Besides, the TGI in [7], in experiment [8] and in experiment [9] was > 100 µM in each case. For the same compound, the 50% growth inhibitory concentration (GI50) in experiment [2] was 84.2 µM; in experiment [3] it was 94.6 µM; in experiment [4] it was > 100 µM; in experiment [5] it was > 100 µM; in experiment [6], 85.2 µM; in experiment [7] it was > 100 µM. Moreover, the GI50 in experiment [8] was > 100 µM; in experiment [9], 71.4 µM.
On to `NS(=O)(=O)c1ccc(-n2c(-c3cccs3)nc3ccc(I)cc3c2=O)cc1`, for which the 50% growth inhibitory concentration (GI50) in experiment [10] is 41 µM; in experiment [11], 20 µM; in experiment [12] it was 37 µM; in [13], 25 µM; in [14] it was 22 µM; in experiment [15], 50 nM. Also, the 50% growth inhibitory concentration (GI50) in [16] worked out at 23 µM; in experiment [17], 19 µM; in experiment [1], 35.3 µM; in [2] it was 24 µM; in experiment [3], 24.8 µM; in experiment [4] it was 30.3 µM. Also, the GI50 in experiment [5] was 17.6 µM; in [6] it was 23.5 µM; in experiment [7], 24.7 µM; in experiment [8], 22.7 µM; in experiment [9] it was 23.3 µM. Also, the total growth inhibition concentration (TGI) is > 100 µM in [10]; 64 µM in experiment [11]; > 100 µM in experiment [12]; 62 µM in experiment [13]; 48 µM in [14]; 19 µM in experiment [15]. Also, the total growth inhibition concentration (TGI) in experiment [16] amounted to 65 µM; in experiment [17] it was 44 µM; in experiment [1] it was 87.7 µM; in experiment [2] it was 61.3 µM; in experiment [3] it was 59.3 µM; in experiment [4] it was 73.8 µM. Further, the TGI worked out at 43 µM in [5]; 65.1 µM in [6]; 64.1 µM in experiment [7]; 58.9 µM in experiment [8]; 62.5 µM in experiment [9]. Further, the CC50 was > 100 µM in experiment [10]; > 100 µM in [11]; > 100 µM in experiment [13]; > 100 µM in [16]; 94.1 µM in experiment [7] (read-out: LC50 (the source's name)). Also, the LC50 (concentration killing 50% of cells) in [12] is > 100 µM. Also, the 50% lethal concentration (LC50) in experiment [14] was > 100 µM; in [15] it was > 100 µM; in experiment [17], 99 µM; in experiment [3], 87.1 µM.
In the case of `NNC(=O)COc1nc(-c2cccs2)nc2ccc(I)cc12`, the 50% growth inhibitory concentration (GI50) in experiment [10] is 20 µM; in experiment [11], 38 µM; in [12], 37 µM; in experiment [13], 16 µM; in experiment [14], 25 µM; in experiment [15] it was < 10 nM. The GI50 in experiment [16] amounted to 16 µM; in experiment [17], 2 µM; in [1], 25.4 µM; in experiment [2] it was 19.4 µM; in experiment [3] it was 24.3 µM; in [4] it was 20.7 µM. In addition, the 50% growth inhibitory concentration (GI50) in experiment [5] was 19.4 µM; in experiment [6], 22.3 µM; in experiment [7], 23.1 µM; in [8], 23.5 µM; in experiment [9] it was 18.7 µM. Also, the total growth inhibition concentration (TGI) in experiment [10] is 88 µM; in experiment [11], > 100 µM; in experiment [12], > 100 µM; in experiment [13], 39 µM; in [14] it was 71 µM; in experiment [15], > 100 µM. Besides, the concentration for total growth inhibition (TGI) in experiment [16] worked out at 89 µM; in experiment [17], 22 µM; in experiment [1], 80.5 µM; in experiment [2] it was 59.6 µM; in experiment [3], 66.9 µM; in experiment [4], 62.1 µM. The concentration for total growth inhibition (TGI) in experiment [5] turned out to be 51.1 µM; in experiment [6], 72.5 µM; in [7], 71.1 µM; in experiment [8], 75.3 µM; in experiment [9], 64.7 µM. In addition, the CC50 in [10] is > 100 µM; in [11], > 100 µM; in [13] it was 97 µM; in experiment [16] it was > 100 µM. In addition, the LC50 (concentration killing 50% of cells) in [12] was > 100 µM. Further, the 50% lethal concentration (LC50) in [14], in experiment [15] and in [17] was > 100 µM throughout.
For the compound `O=c1[nH]cc(F)c(=O)[nH]1` [FLUOROURACIL], the GI50 is 15.1 µM in [1], > 100 µM in experiment [2], 8.37 µM in [3] and 72.1 µM in experiment [4]. For the same compound, the concentration for total growth inhibition (TGI) in experiment [1], in [2], in experiment [3], in [4], in [5] and in experiment [6] was > 100 µM in each case. For the same compound, the total growth inhibition concentration (TGI) in experiment [7], in [8] and in experiment [9] was > 100 µM throughout.

The term GI50 denotes the concentration at which growth is held to half of that of the control. What is called TGI is the concentration giving total growth inhibition. Read a high TGI as less potent growth arrest. Usually LC50 stands for the concentration lethal to half of the exposed cells or organisms. Read a high LC50 as lower toxicity.
